Experimental data as given in the EternaBench riboswitch data.

Test system: MS2 coat protein
Test: apparent Kd, MS2 coat protein; higher = weaker binding; RNA-MaP array; FMN 200 µM where present
How it was run: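 Stalled E. coli RNA polymerase transcribed the designs on Illumina sequencing-chip clusters. SNAP-549-labelled MS2 coat protein was titrated from 0.7 or 1.5 nM, doubling to 3 µM, without and then with constant ligand, in 100 mM Tris-HCl pH 7.5, 80 mM KCl, 4 mM MgCl2, BSA, DTT, yeast tRNA and Tween-20. Per-cluster binding curves were fitted to green signal normalised to red-channel RNA signal and control-cluster median Fmax. The apparent Kd is the median of the filtered fits.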

[1] = designed as: ON switch for flavin mononucleotide, no ligand
[2] = ligand present: flavin mononucleotide, designed as: ON switch for flavin mononucleotide
[3] = designed as: OFF switch for flavin mononucleotide, no ligand
[4] = ligand present: flavin mononucleotide, designed as: OFF switch for flavin mononucleotide

Sequence: GGACGUCACAUUAACAUGAGGAUCACCCAUGUCAAAGGACAUGAGGAUAUGGAUCCUAAUUGGAUCCAGAAGGCAUGGACGUCC
- apparent Kd [1]: 398 nM
- apparent Kd [2]: 34.3 nM

Sequence: UCGAUGCUAGGAUAUACUAAUACAACUACUGAAGUGUCUUCACAUGAGGAUCACCCAUGUAGAAGGAGCAUAUA
- apparent Kd [3]: 59.5 nM
- apparent Kd [4]: 46.8 nM

Sequence: UCGGAGAAAGGAUAUACACCAAGGGUAUAGUAGGAUCCUGGACAUGAGGAUCACCCAUGUAGAAGGUUCACUGC
- apparent Kd [3]: 60.1 nM
- apparent Kd [4]: 31.1 nM

Sequence: AAAGUGUGAGGAUAUUCGUAGUACACGGAGACGUGUAUUACGGAGAAGGCACAUGAGGAUCACCCAUGUUCCUU
- apparent Kd [3]: 20.4 nM
- apparent Kd [4]: 143 nM

Sequence: GUAGCAUACCGAGGAUAUUCAGGGCGUAAAUAAACAUGAGGAUCACCCAUGUGGCGAAAGCCUAGGGAGAAGGCGGAAUGCUAC
- apparent Kd [1]: 17.1 nM
- apparent Kd [2]: 16.8 nM

Sequence: GUCAGCUCGUGAGGAUAUACAACACUGCUUCGGCAGUAUAUUAAGAUCACAUGAGGAUCACCCAUGUAGAAGGCACGAGCUGAU
- apparent Kd [3]: 15 nM
- apparent Kd [4]: 284 nM

Sequence: CACGAGCUAGGAUAUACAUGAGGAUCACCCAUGUAAGUCAUGCGGUCACAUCUGACAGGUAGAAGGAGCGCGUC
- apparent Kd [3]: 39.3 nM
- apparent Kd [4]: 126 nM

Sequence: AAUUAUUGAUGAGGAUAUUGUGGUGAAACACGACAAGAAGGCAUUAUUCACAUGAGGAUCACCCAUGUGAGCCUGAUGCAUAUA
- apparent Kd [3]: 14.5 nM
- apparent Kd [4]: 13.9 nM

Sequence: UGUGCGUAUGUGAGGAUAUGCUGGUCCUUGGAUCGGCAGAAGGCACAUGAGGAUCACCCAUGUGGUGUCGUACA
- apparent Kd [3]: 493 nM
- apparent Kd [4]: 19.2 nM

Sequence: AGCUGUGGCAGAGGAUAUACUCCUAAAAUCCAUUGCAAAUAGCGAUGGACAUGAGGAUCACCCAUGUAGAAGGCUGUCUCAGCA
- apparent Kd [3]: 57.2 nM
- apparent Kd [4]: 649 nM

Sequence: GGAUGAGAAACUCAUCCAUAACGAACAUGAGGAUCACCCAUGUAGGAUAUGCUACUCAAAGAGUAGCAGAAGGACAUGUGCCUU
- apparent Kd [3]: 29.8 nM
- apparent Kd [4]: 259 nM

Sequence: CUAUCAAGCAAGGAUAUGCAAAUAAUUAUUUAUGCAGAAGGUGCAACAUGAGGAUCACCCAUGUUUCUGGGUUU
- apparent Kd [3]: 57.4 nM
- apparent Kd [4]: 89.6 nM

Sequence: CAAGGCGGUGAAGGAUAUACACGGGCGUUGCCAAACAUGAGGAUCACCCAUGUAGAAGGUCACCCUGAGAAGGCUUUAUGCCAU
- apparent Kd [3]: 382 nM
- apparent Kd [4]: 45.2 nM

Sequence: AUCAGCUCGUCAGGAUAUACGUCACUGCGUCAGCAGUGCGGUAAGAUCACAUGAGGAUCACCCAUGUAGAAGGGACGAGCUGAU
- apparent Kd [3]: 6.4 nM
- apparent Kd [4]: 20.1 nM

Sequence: AUGUAGUACGUAGGAUAUCAAUGAGGAUCACCCUGAGAAGGACGUGAGGACAUGAGGAUCACCCAUGUGGAUCACCCAUGUCAU
- apparent Kd [3]: 173 nM
- apparent Kd [4]: 142 nM

Sequence: UGAUCUUUUGUUAGGAUAUGCUGGGUUUUUUCUCAGCAGAAGGGACAUGAGGAUCACCCAUGUUUUGUCAUAAA
- apparent Kd [3]: 18.9 nM
- apparent Kd [4]: 47.6 nM

Sequence: AAUAUAAGAGCUGGUAAAUAACUCACAUGAGGAUCACCCAUGUAGGAUAUCAGCACGAUAAGUGCUGAGAAGGACAUCCAGCUC
- apparent Kd [3]: 15.4 nM
- apparent Kd [4]: 16.2 nM

Sequence: UGAUACUAAGAGAAGGUACAAACUACAUAUUACAUACAUGAGGAUCACCCAUGUUGGUGAAUAAGUAAGGAUAUUUUACUAUAU
- apparent Kd [3]: 15.4 nM
- apparent Kd [4]: 12.4 nM

Sequence: CGAUAUAUGAAGGGCGAAAGCCCACAUGAGGAUCACCCAUGUAGAAGGCGGGCCGCAACGCGGCCCGAGGAUAUAUAAUAUACA
- apparent Kd [4]: 9.15 nM

Sequence: UCAAAUACUGAGGAUAUAACGACUGAAUCCGCGUUAGAAGGUAGUACAUGAGGAUCACCCAUGUCAACCAGAGG
- apparent Kd [4]: 18.7 nM

Sequence: CAUGUCCUCACAGGAUAUGCUGGACUUUGUCCAGCAGAAGGGUGAACAUGAGGAUCACCCAUGUUGUGGACAUGUAUAUUUAAG
- apparent Kd [1]: 228 nM
- apparent Kd [2]: 575 nM

Sequence: CCGGAAAUACAGGAUAUAGGAGUCGAUAGACUCCUAGAAGGGUAUACAUGAGGAUCACCCAUGUGUCCUACCGG
- apparent Kd [3]: 26.5 nM
- apparent Kd [4]: 31.7 nM

Sequence: UUUAUAAGAAAAUAAACGAAGUGGCCAGAAGGUGAAUGCCACAUGAGGAUCACCCAUGUUUCGAUCAAGGAUAUGGUUUCUCAC
- apparent Kd [1]: 400 nM
- apparent Kd [2]: 107 nM

Sequence: UUUGGGUGGCUGGAGGAUAUUCGAGUGGUUACAUGAGGAUCACCCAUGUGUCGCGCGGUACACGAGGAGAAGGCUGGCGGCCGUU
- apparent Kd [1]: 50.8 nM
- apparent Kd [2]: 22.4 nM

Sequence: UGGUACUAGGGAGGAUAUGGGAAGAUACAUGAGGAUCACCCAUGUAUAAGAAUGCCGAGAGGCAACUAGAAGGCCCUAGUACCU
- apparent Kd [1]: 10.8 nM
- apparent Kd [2]: 5.48 nM

Sequence: UGAUUGAGAUUGUAGGAUAUUGGAAAAGCCACAUGAGGAUCACCCAUGUCAAAAAAAAAAAAAAACAAGAAGGGCGGUUUUAGUUA
- apparent Kd [1]: 72.9 nM
- apparent Kd [2]: 61.8 nM

Sequence: GCUUGUGAAGGAUAUACUGGCGGCGUGCGCUCGAAGCACGCACAUGAGGAUCACCCAUGUAGAAGGUCAGGCGU
- apparent Kd [3]: 16.3 nM
- apparent Kd [4]: 13.8 nM

Sequence: UAGAUACAUGAGGAUCACCCAUGUGAGGAUAUCGUUUGUACUAAUCUUUUAGUAUUUUCGAGAAGGCACAUAUA
- apparent Kd [3]: 73.9 nM
- apparent Kd [4]: 183 nM

Sequence: GGAAGACAAAGUCUUCCAUAACGAACAUGAGGAUCACCCAUGUAGGAUAUGCUUCUCAAAGAGAAGCAGAAGGACAUGUGUCUU
- apparent Kd [3]: 29.7 nM
- apparent Kd [4]: 137 nM

Sequence: UGGGAGUCAGGAUAUACGAACAUGUCGCCAGAUGUCAAGGUACAUGAGGAUCACCCAUGUAGAAGGGACUAGAA
- apparent Kd [3]: 39.4 nM
- apparent Kd [4]: 42.1 nM

Sequence: GCUAUAGCGGAGGAUAUCCCGAAAAGAAGUUUAGGAGAAGGCCGCACAUGAGGAUCACCCAUGUGAGUCCGCAA
- apparent Kd [3]: 22.7 nM
- apparent Kd [4]: 119 nM

Sequence: CCUUCACAUGAGGAUCACCCAUGUGAGGAUAUCCUGCGAGGAUCAAAAGAUCCUCGUGGGAGAAGGCACAUGGA
- apparent Kd [3]: 110 nM
- apparent Kd [4]: 180 nM

Sequence: UCCACUACUGAGAAGGGAUACAUAUGGUUCUAGUCAGGAUAUCGAUACAGUGCAGCAUGAGGACAUGAGGAUCACCCAUGUAUU
- apparent Kd [1]: 54.6 nM
- apparent Kd [2]: 36.2 nM

Sequence: UUAAUGUGAGGAUAUCAGGUGUGCUAGCGUACUGGUACAUCUGAGAAGGCACAUGAGGAUCACCCAUGUUCCAG
- apparent Kd [3]: 32.8 nM
- apparent Kd [4]: 100 nM

Sequence: AUAGCUCCCUAGAAGGGCCAACCAGUAUUCCAUCAGGUAUUUGCGGUAGGUAGGAUAUGGGACAUGAGGAUCACCCAUGUGUAG
- apparent Kd [1]: 35.8 nM
- apparent Kd [2]: 25.8 nM

Sequence: UCAUUAUAAAUCCAUCAUAACUACAUGAGGAUCACCCAUGUGCAGGAUAUCGAUGGUUUAACUAUCGAGAAGGGCAUUUACAGA
- apparent Kd [3]: 47.8 nM
- apparent Kd [4]: 146 nM

Sequence: AUUAUUGACGAAGGAUAUGGAUACAUGAGGAUCACCCAUGUAUAAUUUGUGUUCUUAUAUUUGAUCCAGAAGGUCGUUGUUUAU
- apparent Kd [3]: 35.8 nM
- apparent Kd [4]: 54.6 nM
